Measured values: ChEMBL document CHEMBL5321214, “Targeting the multifaceted neurotoxicity of Alzheimer's disease by tailored functionalisation of the curcumin scaffold” (Eur J Med Chem, 2023)
Calls of active or inactive are those of the source. No cut-off for these calls is given here.

Key:
Microglia [1] = assay: Antiinflammatory activity against Sprague-Dawley rat microglial cells assessed as inhibition of LPS-induced IL-1 beta production at 1 to 20 uM pretreated with compound for 1 hr followed by LPS stimulation for 24 hrs by ELISA; format: functional, cell-based; details: dose 1-20 µM, time 25.0 hrs
Method in brief: (§1)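 Primary cortical rat microglia in DMSO (≤0.1%) or vehicle for 1 h, then 100 ng/mL LPS for 24 h. TNF-α and IL-1β in culture medium by ELISA against standard curves (pg/mL), expressed as % of LPS-stimulated cultures. Mean ± SEM of 3 independent experiments; one-way ANOVA, Holm-Sidak test.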

Microglia [2] = assay: Antiinflammatory activity against Sprague-Dawley rat microglial cells assessed as downregulation of TNF-alpha mRNA expression at 10 uM pretreated with compound for 1 hr followed by LPS stimulation for 6 hrs by real-time PCR analysis; format: functional, cell-based; details: time 7.0 hrs
Method in brief: (§2)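 Primary cortical microglia (postnatal day 1 rat pups, shaken off mixed glial cultures, ~97% Iba1-positive). Compound (DMSO ≤0.1%) for 1 h, then 100 ng/mL ultra-pure E. coli LPS for 6 h. QIAzol RNA extraction, SuperScript IV reverse transcription, real-time PCR. Mean ± SEM, n = 3 in triplicate; one-way ANOVA, Holm-Sidak test.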

Microglia [3] = assay: Antiinflammatory activity against Sprague-Dawley rat microglial cells assessed as inhibition of LPS-induced TNF-alpha production at 1 to 20 uM pretreated with compound for 1 hr followed by LPS stimulation for 24 hrs by ELISA; format: functional, cell-based; details: dose 1-20 µM, time 25.0 hrs; method in brief: as §1
Microglia [4] = assay: Antiinflammatory activity against Sprague-Dawley rat microglial cells assessed as downregulation of NLRP3 mRNA expression at 10 uM pretreated with compound for 1 hr followed by LPS stimulation for 6 hrs by real-time PCR analysis; format: functional, cell-based; details: time 7.0 hrs; method in brief: as §2
[5] = Effect on TNF-alpha release in Sprague-Dawley rat microglial cells at 20 uM by ELISA; format: toxicity, cell-based; details: microglia; method in brief: as §1
[6] = biological target: Keap1/Nrf2 (Homo sapiens) (UniProt Q16236+Q14145); assay: Activation of Keap1/Nrf2 in human SH-SY5Y cells assessed as Nrf2 nuclear translocation by measuring increase in nuclear to cytosolic Nrf2 ratio at 2.5 uM incubated for 3 hrs by western blot analysis; format: cell-based
Keap1/Nrf2 (Homo sapiens), sequence (Q14145 whole entry, looked up): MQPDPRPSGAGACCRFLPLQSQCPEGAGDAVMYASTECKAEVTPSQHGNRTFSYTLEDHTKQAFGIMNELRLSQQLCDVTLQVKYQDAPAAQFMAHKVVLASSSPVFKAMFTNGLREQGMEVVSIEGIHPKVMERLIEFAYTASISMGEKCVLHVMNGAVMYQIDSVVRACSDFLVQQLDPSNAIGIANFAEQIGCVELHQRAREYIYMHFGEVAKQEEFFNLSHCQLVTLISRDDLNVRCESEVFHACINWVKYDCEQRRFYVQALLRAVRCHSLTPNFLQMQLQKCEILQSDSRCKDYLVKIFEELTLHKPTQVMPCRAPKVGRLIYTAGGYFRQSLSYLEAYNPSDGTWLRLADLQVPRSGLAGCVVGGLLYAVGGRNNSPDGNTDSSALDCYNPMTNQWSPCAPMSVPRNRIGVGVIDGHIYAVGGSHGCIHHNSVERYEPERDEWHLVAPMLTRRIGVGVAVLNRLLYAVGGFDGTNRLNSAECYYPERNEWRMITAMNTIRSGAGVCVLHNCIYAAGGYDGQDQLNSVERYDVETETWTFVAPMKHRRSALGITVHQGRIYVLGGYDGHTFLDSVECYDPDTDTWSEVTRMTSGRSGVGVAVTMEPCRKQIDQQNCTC
Keap1/Nrf2 (Homo sapiens), sequence (Q16236 whole entry, looked up): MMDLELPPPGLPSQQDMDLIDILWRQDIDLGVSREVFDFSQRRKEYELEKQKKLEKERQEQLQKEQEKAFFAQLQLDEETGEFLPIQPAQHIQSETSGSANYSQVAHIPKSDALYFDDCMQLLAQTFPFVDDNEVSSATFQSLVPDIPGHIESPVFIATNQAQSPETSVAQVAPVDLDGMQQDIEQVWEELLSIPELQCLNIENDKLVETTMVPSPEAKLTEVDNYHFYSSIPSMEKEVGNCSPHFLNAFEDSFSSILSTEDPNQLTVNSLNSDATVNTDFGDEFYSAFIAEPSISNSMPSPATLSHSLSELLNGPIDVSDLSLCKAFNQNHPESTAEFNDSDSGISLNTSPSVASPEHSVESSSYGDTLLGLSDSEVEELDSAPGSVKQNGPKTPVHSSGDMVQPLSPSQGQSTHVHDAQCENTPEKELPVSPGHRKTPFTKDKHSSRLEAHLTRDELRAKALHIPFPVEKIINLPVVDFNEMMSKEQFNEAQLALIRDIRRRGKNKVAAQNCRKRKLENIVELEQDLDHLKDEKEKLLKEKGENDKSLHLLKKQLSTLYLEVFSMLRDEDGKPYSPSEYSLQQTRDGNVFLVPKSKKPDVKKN
Method in brief: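 SH-SY5Y seeded 2×10^6 cells/dish, grown 24 h, then exposed 3 h at 37 °C, 5% CO2. Nuclear and cytosolic fractions immunoblotted for Nrf2, membranes stripped and reprobed for β-actin and lamin B1 as loading references. Mean ± SEM of three independent experiments; one-way ANOVA with Dunnett's test.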

[7] = Effect on IL-1 beta release in Sprague-Dawley rat microglial cells at 20 uM by ELISA; format: toxicity, cell-based; details: microglia; method in brief: as §1
SH-SY5Y [8] = assay: Antioxidant activity in human SH-SY5Y cells assessed as increase in intracellular GSH level at 2.5 uM incubated for 24 hrs by […] fluorescence analysis; format: functional
Method in brief: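 SH-SY5Y (2×10^4 cells/well) grown 24 h, then exposed to 2.5 μM for 24 h at 37 °C. Fluorescent probe added 30 min at 37 °C; read at ex 355/em 460 nm. GSH (μM) from a GSH standard curve. Mean ± SEM of three experiments; one-way ANOVA with Dunnett's test.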

SH-SY5Y [9] = assay: Antioxidant activity in human SH-SY5Y cells assessed as reduction in intracellular ROS formation at 2.5 uM incubated for 24 hrs followed by incubation with t-BuOOH for 30 mins by H2DCF-DA staining based fluorescence analysis; format: functional; details: time 24.5 hrs
Method in brief: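 SH-SY5Y (2×10^4 cells/well) exposed to 2.5 μM for 24 h, loaded with H2DCF-DA 30 min at room temperature, probe removed, then challenged with 50 μM t-BuOOH 30 min at room temperature. Fluorescence ex 485/em 535 nm, expressed as % ROS increase. Three independent experiments; one-way ANOVA with Dunnett's test.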

[10] = biological target: Amyloid-beta precursor protein (Homo sapiens) (UniProt P05067); assay: Anti-oligomeric activity against Abeta42 (unknown origin) assessed as depletion of the formation of toxic HMW Abeta42 oligomers at 5 uM measured at day 7 from sample solubilization by capillary electrophoresis assay; details: time 7.0 day
Amyloid-beta precursor protein (Homo sapiens), sequence (P05067 whole entry): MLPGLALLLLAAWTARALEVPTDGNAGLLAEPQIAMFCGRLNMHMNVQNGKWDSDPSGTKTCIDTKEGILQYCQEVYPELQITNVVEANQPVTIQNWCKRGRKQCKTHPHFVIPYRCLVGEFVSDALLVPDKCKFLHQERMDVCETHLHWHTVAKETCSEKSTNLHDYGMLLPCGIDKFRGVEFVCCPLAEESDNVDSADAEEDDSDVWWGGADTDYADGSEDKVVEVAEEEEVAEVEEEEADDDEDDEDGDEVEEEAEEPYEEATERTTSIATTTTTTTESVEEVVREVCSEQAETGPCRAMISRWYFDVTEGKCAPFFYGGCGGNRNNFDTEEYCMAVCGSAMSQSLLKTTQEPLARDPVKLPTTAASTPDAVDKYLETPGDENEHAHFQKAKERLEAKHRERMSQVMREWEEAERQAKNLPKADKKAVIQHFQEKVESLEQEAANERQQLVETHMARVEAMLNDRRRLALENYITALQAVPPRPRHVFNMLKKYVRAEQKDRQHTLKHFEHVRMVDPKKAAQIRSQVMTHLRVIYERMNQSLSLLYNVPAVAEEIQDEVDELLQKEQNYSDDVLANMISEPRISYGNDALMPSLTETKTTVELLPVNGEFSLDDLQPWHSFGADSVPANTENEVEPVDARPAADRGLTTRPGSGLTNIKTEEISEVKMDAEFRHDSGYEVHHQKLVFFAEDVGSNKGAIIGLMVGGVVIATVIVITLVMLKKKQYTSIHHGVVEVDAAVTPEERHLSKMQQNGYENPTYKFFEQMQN
Method in brief: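 Aβ42 stock diluted to 221 μM in 20 mM sodium phosphate pH 7.4 containing compound (ethanol stocks 1.53 mM). Capillary electrophoresis: BGE 80 mM sodium phosphate pH 7.4, 30 mbar × 3 s hydrodynamic injection, +12 kV, 25 °C, 200 nm detection. Oligomers assigned by effective mobility; HMW oligomer peak quantified semiquantitatively as normalised area %.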

SH-SY5Y [11] = assay: Cytotoxicity against human SH-SY5Y cells assessed as effect on cell viability at 1.25 to 40 uM incubated for 24 hrs by MTT assay; format: toxicity, cell-based; details: dose 1.25-40 µM
Method in brief: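 SH-SY5Y, 2×10^4 cells/well, grown 24 h then exposed 24 h (1.25–40 μM) at 37 °C, 5% CO2. MTT 0.5 mg/mL in HBSS for 2 h, washed, formazan dissolved in isopropanol, read at 570 nm (reference 690 nm).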

Microglia [12] = assay: Antiinflammatory activity against Sprague-Dawley rat microglial cells assessed as downregulation of IL-1 beta mRNA expression at 10 uM pretreated with compound for 1 hr followed by LPS stimulation for 6 hrs by real-time PCR analysis; format: functional, cell-based; details: time 7.0 hrs; method in brief: as §2
Microglia [13] = assay: Cytotoxicity against Sprague-Dawley rat microglial cells assessed as effect on cell viability at 1 to 20 uM incubated for 24 hrs by MTT assay; format: toxicity, cell-based; details: dose 1-20 µM
Method in brief: (§3)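 Primary rat microglia, 6×10^4 cells/well, switched to serum-free medium 1 h before 24 h exposure (1–20 μM, DMSO ≤0.1%). MTT 0.18 mg/mL for 4 h at 37 °C, formazan dissolved in DMSO, absorbance 570 nm (reference 630 nm). Vehicle-treated cells = 100% viability.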

Microglia [14] = assay: Antiinflammatory activity against Sprague-Dawley rat microglial cells assessed as inhibition of LPS-induced IL-1 beta production at 1 to 10 uM pretreated with compound for 1 hr followed by LPS stimulation for 24 hrs by ELISA; format: functional, cell-based; details: dose 1-10 µM, time 25.0 hrs; method in brief: as §1
Microglia [15] = assay: Cytotoxicity against Sprague-Dawley rat microglial cells assessed as decrease in cell viability at 20 uM incubated for 24 hrs by MTT assay; format: toxicity, cell-based; method in brief: as §3
[16] = Effect on IL-1 beta release in Sprague-Dawley rat microglial cells at 10 uM by ELISA; format: toxicity, cell-based; details: microglia; method in brief: as §1
Microglia [17] = assay: Antiinflammatory activity against Sprague-Dawley rat microglial cells assessed as inhibition of LPS-induced TNF-alpha production at 1 to 10 uM pretreated with compound for 1 hr followed by LPS stimulation for 24 hrs by ELISA; format: functional, cell-based; details: dose 1-10 µM, time 25.0 hrs; method in brief: as §1
[18] = Effect on TNF-alpha release in Sprague-Dawley rat microglial cells at 10 uM by ELISA; format: toxicity, cell-based; details: microglia; method in brief: as §1

Activity [6] | SMILES | Activity (Microglia [1]) | Activity (Microglia [2]) | Activity (Microglia [3]) | Activity (Microglia [4]) | Activity [5] | Activity [7] | Activity (SH-SY5Y [8]) | inhibition at 2.5 µM (SH-SY5Y [9]) | Activity [10] | Activity (SH-SY5Y [11]) | Activity (Microglia [12]) | Activity (Microglia [13]) | Activity (Microglia [14]) | Activity (Microglia [15]) | Activity [16] | Activity (Microglia [17]) | Activity [18]
inactive | CCOC(=O)C/C(C(=O)/C=C/c1ccc(OC)cc1)=C(O)\C=C\c1ccc(OC)cc1 | Active | Active | Active | Active | Non-Toxic | Non-Toxic | Active | 38% | inactive | Non-Toxic | Active | Non-Toxic |  |  |  |  | 
 | COc1ccc(/C=C/C(=O)/C(CC(=O)OC(C)(C)C)=C(O)/C=C/c2ccc(OC)cc2)cc1 |  |  |  |  |  |  |  |  |  |  |  |  | Active | Toxic | Non-Toxic | Active | Non-Toxic
 | COc1cc(/C=C/C(=O)CC(=O)/C=C/c2ccc(O)c(OC)c2)ccc1O [CURCUMIN] |  | Active |  | Active |  |  |  |  | Active |  | Active |  | Active | Toxic | Non-Toxic | Active | Non-Toxic
